Published values collected from several papers.
Lines come from different studies, so protocols differ.
Integrin alpha-V/beta-3: Integrin alpha-V/beta-3 (Homo sapiens, UniProt P05106+P06756)
MAOA: Amine oxidase [flavin-containing] A (MAOA, Homo sapiens, UniProt P21397)
Acetylcholinesterase: Acetylcholinesterase (Bos taurus, UniProt P23795)
PTPN1: Tyrosine-protein phosphatase non-receptor type 1 (PTPN1, Homo sapiens, UniProt P18031)
LDHA: L-lactate dehydrogenase A chain (LDHA, Homo sapiens, UniProt P00338)
GSR: Glutathione reductase, mitochondrial (GSR, Homo sapiens, UniProt P00390)

`CC[C@H](C)[C@@H]([C@@H](CC(=O)N1CCC[C@H]1[C@H](OC)[C@@H](C)C(=O)N[C@@H](Cc1ccccc1)C(=O)O)OC)N(C)C(=O)[C@@H](NC(=O)[C@H](C(C)C)N(C)C(=O)OCc1ccc(NC(=O)[C@H](C)NC(=O)[C@@H](NC(=O)CCc2cn(CCOCCOCCOCCOCC(=O)NCc3ccc(CN4C(=O)[C@H]5CC(=O)N[C@H](C(=O)O)CC(=O)NCC(=O)N[C@@H](CCCNC(=N)N)C(=O)NC[C@H]4C(=O)N5)cc3)nn2)C(C)C)cc1)C(C)C` has an IC50 of 0.0439 µM (Integrin alpha-V/beta-3; ligand displacement).
`C#CCNc1nc(NCCCCC2CCN(Cc3ccccc3)CC2)c(C#N)cc1C#N` gave an IC50 of 53.3 µM (MAOA; enzyme activity, inhibitor, fluorescence).
The IC50 of `COc1ccc(/C=C/C(=O)N2CCN(Cc3ccccc3)CC2)cc1OC` is reported as 63.2 µM (MAOA; enzyme activity, inhibitor, fluorescence).
`CC(=O)N[C@@H](CS)C(=O)O` has an IC50 of 173 µM (Angiotensin-converting enzyme 2 (ACE2, Homo sapiens, UniProt Q9BYF1); enzyme activity, inhibitor, fluorescence).
With `CNC(=O)Oc1cccc2c1OC(C)(C)O2` the IC50 was 0.195 µM (Acetylcholinesterase; enzyme activity, inhibitor, Ellman).
With `CC(C)(C)OC(=O)N1CCN(C(=O)C(=O)CC(=O)c2cccc(OCc3ccccc3)c2)CC1` the IC50 was 39.5 µM (PTPN1; enzyme activity, inhibitor, absorbance; pH 7).
The IC50 of `NC(=O)c1cccc(-c2cc(OC(=O)NC3CCCCC3)ccc2O)c1` is reported as > 100 µM (Monoglyceride lipase (Rattus norvegicus, UniProt Q8R431); enzyme activity, inhibitor).
`CC(=O)OC[C@H]1O[C@@H](O[C@H]2[C@H](Oc3cc(O)c4c(=O)cc(-c5ccc(O)c(O)c5)oc4c3)O[C@H](CO)[C@@H](O)[C@@H]2O)[C@H](O)[C@@H](O)[C@@H]1O` has an IC50 of 445 µM (LDHA; enzyme activity, inhibitor; pH 7.4).
`CNC(=O)Oc1cccc2c1OC(C)(C)C2` gave an IC50 of 0.073 µM (Acetylcholinesterase; enzyme activity, inhibitor, Ellman).
The IC50 of `CCCCOc1ccc(C(=O)CCN2CCCCC2)cc1` is reported as 3.13 µM (Histamine H2 receptor (HRH2, Homo sapiens, UniProt P25021); ligand displacement, radioligand).
`Nc1ncnc2c1ncn2[C@@H]1O[C@H](COP(=O)(O)OP(=O)(O)OP(=O)(O)O)[C@@H](O)[C@H]1O` gave an IC50 of ~0.015 µM (Nucleotide-binding oligomerization domain-containing protein 1 (NOD1, Homo sapiens, UniProt Q9Y239); ligand displacement, FP).
`COc1c(O[C@@H]2O[C@H](CO)[C@@H](O)[C@H](O)[C@H]2O[C@@H]2O[C@H](CO)[C@@H](O)[C@H](O)[C@H]2O)cc2oc(-c3ccc(O)cc3)cc(=O)c2c1O` gave an IC50 of > 500 µM (LDHA; enzyme activity, inhibitor; pH 7.4).
For `CCCCc1ccc(NS(=O)(=O)c2ccc3c4c(cccc24)C(=O)N3)cc1`, the IC50 was 59.4 µM (PTPN1; enzyme activity, inhibitor).
For `Cc1ccc2nc(N3C(=O)C(O)=C(C(=O)OC(C)(C)C)C3c3ccc(-c4ccc(Cl)cc4)o3)sc2c1` (centres unmarked), the IC50 was 4.5 µM (UDP-N-acetylglucosamine 1-carboxyvinyltransferase (murA, Escherichia coli K-12, UniProt P0A749); enzyme activity, inhibitor).
With `c1ccc(CCCN2CCN(CCOC(c3ccccc3)c3ccccc3)CC2)cc1` the IC50 was > 100 µM (GSR; enzyme activity, inhibitor, absorbance).
With `COc1cc(Nc2ncc(F)c(Nc3ccc4c(n3)NC(=O)C(C)(C)O4)n2)cc(OC)c1OC` the IC50 was 1.58 µM (Fatty-acid amide hydrolase 1 (Faah, Rattus norvegicus, UniProt P97612); enzyme activity, inhibitor).
For `NC(Cc1ccc(C(F)(F)[P-](F)(F)(F)(F)F)cc1)C(=O)O` (centres unmarked), the IC50 was 122 µM (PTPN1; enzyme activity, inhibitor).
For `CNC1CC(c2ccc(Cl)c(Cl)c2)c2ccccc21` (centres unmarked), the IC50 was > 100 µM (GSR; enzyme activity, inhibitor, absorbance).
For `CC[C@H](C)[C@@H]([C@@H](CC(=O)N1CCC[C@H]1[C@H](OC)[C@@H](C)C(=O)N[C@@H](Cc1ccccc1)C(=O)O)OC)N(C)C(=O)[C@@H](NC(=O)[C@H](C(C)C)N(C)C(=O)CCc1cn(CCOCCOCCOCCOCC(=O)NCc2ccc(CN3C(=O)[C@H]4CC(=O)N[C@H](C(=O)O)CC(=O)NCC(=O)N[C@@H](CCCNC(=N)N)C(=O)NC[C@H]3C(=O)N4)cc2)nn1)C(C)C`, the IC50 was 0.0107 µM (Integrin alpha-V/beta-3; ligand displacement).
`COc1cc2c3cc1Oc1cc(ccc1O)C[C@@H]1c4c(cc(OC)c(O)c4Oc4ccc(cc4)C[C@@H]3N(C)CC2)CC[N+]1(C)C` gave an IC50 of 54.4 µM (Acetylcholinesterase; enzyme activity, inhibitor, Ellman).
